Compound activity from PubChem BioAssay.
The list is not random: actives were taken first. Their share in the collection is about 4.6%.
TAAR1 ag = human TAAR1 agonism. 360,000 tested, 0.99% active. Q96RJ0. CHO RD-HGA16 TAAR1, Fluo-8 calcium fluorescence; vehicle wells 0%, saturating PEA agonist 100%. activation, % at 3 µM;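 active = activation above the mean activation of all test compounds in the run plus 3 SD, cut at about 38% in these data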
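System: CHO-derived RD-HGA16 cells with stable Gα16 and human TAAR1 / Times: 17-24 h plating, Fluo-8 75 min 37 °C, 30 min RT / Technique: calcium-sensitive Fluo-8 signal, excitation 470-495, emission 515-575 nm / Measure: % activation relative to PEA EC100 response / Benchmarks: DMSO and PEA EC100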
GPR7 antag = antagonists of human GPR7 (neuropeptides B/W receptor 1); GPR7-expressing cells, fluorescence antagonist assay; inhibition, % at 4.4 µM; 290,000 tested, 1.1% active; AID 1861; in the data active = inhibition above about 16%, passing the limit was not always enough;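 note: cells stimulated with the agonist NPW; 0% = agonist with vehicle and 100% = vehicle without agonist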
Target sequence (P48145 whole entry, looked up): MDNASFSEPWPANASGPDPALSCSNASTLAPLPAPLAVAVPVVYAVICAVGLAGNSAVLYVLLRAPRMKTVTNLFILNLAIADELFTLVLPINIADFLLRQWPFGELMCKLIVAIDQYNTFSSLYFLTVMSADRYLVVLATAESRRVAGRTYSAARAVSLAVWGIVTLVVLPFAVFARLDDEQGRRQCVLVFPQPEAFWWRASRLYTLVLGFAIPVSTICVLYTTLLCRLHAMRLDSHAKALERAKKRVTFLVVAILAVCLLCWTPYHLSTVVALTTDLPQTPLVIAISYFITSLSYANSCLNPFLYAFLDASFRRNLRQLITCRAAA
TAAR1 antagonist = human TAAR1 antagonism; Q96RJ0; CHO RD-HGA16 TAAR1, Fluo-8 calcium fluorescence, antagonist; inhibition, % at 3 µM; 360,000 tested, 1.5% active;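 active = inhibition above a per-plate cutoff, the mean inhibition of test compounds on that plate plus 3 SD, cut at about 49% in these data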;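 note: 0% = DMSO plus EC80 beta-PEA response and 100% = DMSO alone without agonist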
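test system = CHO RD-HGA16 cells bearing hTAAR1 | replication = singlicate | controls = DMSO-only wells and EC80 β-PEA-stimulated wells | reagent = EC80 β-phenethylamine stimulus | read-out basis = percent inhibition of PEA-evoked calcium signal, max/basal emission ratio | schedule = seeding 17-24 h prior, 75-min 37 °C, 30-min RT dye loading | signal = kinetic Fluo-8 calcium fluorescence measurement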
CHO parental Ca = signal in parental CHO cells, OX1R antagonist counter-screen; parental CHO-K1, ATP-induced calcium, Fluo-8 fluorescence; inhibition, % at 5.6 µM; 330,000 tested, 0.63% active; AID 463079;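 active = inhibition above that plate's mean sample inhibition plus 3 SD, cut at about 26% in these data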;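 note: 0% = ATP-challenged DMSO wells and 100% = DMSO wells without ATP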
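Material – parental CHO cells · Reagent – ATP stimulus · Compound – single nominal dose of 5.6 µM per compound · Detection – Fluo-8 fluorescence · Read-out basis – percent inhibition of calcium signal · Controls – ATP-challenged DMSO wells low, unchallenged DMSO wells high · Repeats – no replicates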
OX1R antag-1 = antagonists of human orexin 1 receptor (OX1R). OX1R-expressing cells, FRET antagonist read-out. inhibition, % at 6.6 µM. 330,000 tested, 1.8% active. AID 485270; in the data active = inhibition mostly above about 38%, no sharp cut-off; inactive = mostly below about 40%;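 note: 0% = agonist challenge alone and 100% = reference antagonist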
OX1R antag-2 = blocks the human orexin 1 receptor; CHO/OX1R cells, Fluo-8 calcium fluorescence, orexin A; inhibition, % at 5 µM; O43613; 330,000 tested, 0.43% active;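 active = inhibition above its plate's threshold, mean inhibition of all tested compounds on the plate plus 3 SD, cut at about 37% in these data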;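 note: 0% = orexin A challenge wells and 100% = SB-334867-A antagonist wells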
An asterisk follows results filed as active; / = not tested or not shown.

SMILES	TAAR1 ag	GPR7 antag	TAAR1 antagonist	CHO parental Ca	OX1R antag-1	OX1R antag-2
O=C(CCNC(=O)c1ccc(Br)cc1)NNC(=O)c1ccccc1	40*	/	-11	-6	0	3
O=C(COC(=O)c1cc(=O)[nH]c2ccc(Br)cc12)c1ccccc1	41*	1	26	-21	18	-38
O=C(CN1C(=O)c2cccc3cccc(c23)C1=O)NCCCO	4	-1	-5	-2	57*	-5
C/C(=N\Nc1ccc(C(=O)O)cc1)c1ccc2c(c1)Nc1ccccc1S2	1	-10	-20	1	37	-8
COc1ccc(N2CCN(C(=O)COC(=O)COc3cccc(C(F)(F)F)c3)CC2)cc1	12	/	-2	-22	4	-18
Cc1c(C(=O)N/N=C/c2ccncc2)no[n+]1[O-]	4	1	-14	6	11	-5
O=C(CCN1C(=O)/C(=C\c2ccccc2)SC1=S)NNC(=O)c1cccnc1	17	8	54*	-5	19	-18
COc1ccccc1/C=C/C(=O)Nc1cccc(C(C)=O)c1	7	-3	14	-20	60*	0
COc1ccc(COc2cccnc2N)cc1	5	20*	-5	-1	2	-6
CCOc1ccc(NS(=O)(=O)c2ccc(NC(=O)c3ccccn3)cc2)cc1	24	/	4	-12	8	-5
CN1CCN(c2ccccc2NC(=O)c2cccc(OCc3ccccc3)c2)CC1	8	18*	0	-22	9	-14
C/C(=N\O)c1cc(Cl)ccc1O	-2	-15	-3	-3	8	12
COc1cc(C(=O)NCCNc2nc3c(C)cccc3cc2C#N)cc(OC)c1OC	2	/	-16	/	/	/
CN(C)c1ccc(NC(=O)Nc2cccc(Cl)c2)cc1	31	-6	43	-4	27	-6
COc1ccc(CNCC(O)COc2ccc(C(C)(C)c3ccccc3)cc2)cc1 (stereo not drawn)	41*	16	5	36*	-9	-9
Cc1cccc(N2N=C(C(=O)N3CC(=O)Nc4ccccc43)CCC2=O)c1	10	12	-1	-14	22	-1
CN(C(=O)c1cccc(NC(=O)Cc2cccc(NC(=O)C3CCCN(C(=O)C4CCCCC4)C3)c2)c1)C1CC1 (stereo not drawn)	2	/	-39	/	/	/
Cc1ccc(-c2cnc(C(O)c3c(C)cccc3C)[nH]2)cc1 (stereo not drawn)	1	/	-16	/	/	/
C#CCOCCOCCOCCNc1nc(N2CCN(C(=O)Cn3cc(CC(C)O)nn3)CC2)nc(N2CCN(C(=O)[C@H]([C@@H](C)CC)n3cc(CCCCN)nn3)CC2)n1 (stereo partly drawn)	1	/	5	/	/	/
Cc1cc(Cl)c(S(=O)(=O)N2CCSCC2)cc1OCC(=O)NC1CCCCC1	22	4	54*	9	0	0
COc1ccc2c(C)cc3nncn3c2c1	8	-4	-10	-6	9	-27
NS(=O)(=O)c1ccc(N=Nc2ccc(O)c3ncccc23)cc1	1	-3	-11	-3	3	-15
CN(C)c1ccc(/C=C/c2nc3ccccc3c(=O)n2-c2ccc(C(=O)O)cc2)cc1	33	17	39	64*	14	83*
Cc1cc(NC(=O)CSCC(=O)Nc2ccc(Cl)c(C(F)(F)F)c2)no1	16	/	-10	-21	25	-21
Cc1cc2nsnc2c(S(=O)(=O)N2CCN(C)CC2)c1C	-2	7	-5	-3	42*	-5
SMILES	TAAR1 ag	GPR7 antag	TAAR1 antagonist	CHO parental Ca	OX1R antag-1	OX1R antag-2
Cc1cccc(-c2nc(CSCC(=O)N3CCN(c4ccccn4)CC3)c(C)o2)c1	10	-1	20	14	45*	0
COc1cccc(OC)c1C(=O)Nc1cc(Cl)ccc1N1CCOCC1	13	-9	-19	-41	53*	-6
Cc1ccc(C(=O)Nc2ccccc2C(=O)NC(Cc2c[nH]c3ccccc23)C(=O)O)cc1 (stereo not drawn)	3	-2	-12	-20	50*	-20
O=C(NCc1cccs1)C(NS(=O)(=O)c1cccc2nsnc12)c1ccccc1 (stereo not drawn)	0	11	-23	-18	49*	-27
O=C(CCCN1C(=O)/C(=C\c2ccccc2)SC1=S)N1CCOCC1	7	/	18	33*	32	46*
CC(C)=CCC/C(C)=C/CCC(C)NCCN1CCNCC1 (stereo not drawn)	/	24*	/	-25	12	-28
O=C(Nc1ccc(Cl)c(Cl)c1)OCCNC(=O)c1cccc(Cl)c1	7	5	25	40*	67	28
O=C(COc1ccccc1)Nc1ccc(S(=O)(=O)N2CCCC2)cc1	3	17*	-12	-2	7	-1
COc1ccc(N2CCN(c3nc(Nc4ccc(F)cc4)nc(OC)n3)CC2)cc1	/	-3	/	/	/	/
COc1ccc(NC(=O)COC(=O)c2cc(OC)c(OC)c(OC)c2)c([N+](=O)[O-])c1	4	-10	-9	-15	27	-21
Cc1ccccc1OC(C)C(=O)Nc1ccc(S(=O)(=O)N2CCCC2)cc1 (stereo not drawn)	6	-4	-20	-13	15	-20
Cc1ccc(N(CC(O)Cn2c3ccccc3c3ccccc32)S(C)(=O)=O)c(C)c1 (stereo not drawn)	11	-1	23	-8	5	-9
CCOc1ncccc1C(=O)Nc1cccc(-c2nc3cccnc3s2)c1	7	-11	47	-18	68*	8
c1ccc(CNc2nc(NCCOc3ccccc3)c3sccc3n2)cc1	59*	/	95*	/	/	/
COc1cc(NC(=O)CN2CCCCC2C)c(C)cc1[N+](=O)[O-] (stereo not drawn)	-1	-9	-17	-13	9	-21
O=C1Nc2ccc(S(=O)(=O)N3CCCC3C(=O)O)c3cccc1c23 (stereo not drawn)	1	-4	-18	-9	38*	-10
O=c1[nH]c(/C=C\c2ccc(O)cc2)nc(O)c1[N+](=O)[O-]	4	-10	-3	6	47*	-12
Cc1[nH]n(C)c(=O)c1C(=O)c1c(-c2ccccc2Cl)noc1C	0	7	-20	-11	2	-22
CCNC(=O)C(=O)NCCc1ccc(Cl)cc1	7	-3	12	-2	10	10
